From ChEMBL document CHEMBL5038617, “1,2,4-Triazole-3-thione compounds with a 4-ethyl alkyl/aryl sulfide substituent are broad-spectrum metallo-β-lactamase inhibitors with re-sensitization activity” (Eur J Med Chem, 2021)
pIC50, pKi: −log10 of the molar value.

Experiments:
[1] = Inhibition of bacterial Metallo-beta-lactamase VIM-1 (unknown origin) assessed as substrate hydrolysis using meropenem as substrate by UV-visible spectrometry analysis; design: species or system Bacteria
How it was run: (§1)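 Purified MBL enzyme at 1–70 nM final, in 50 mM HEPES pH 7.5 at 30 °C with 0.5% DMSO. Reporter substrate 150 µM imipenem or meropenem; hydrolysis read at 300 nm. […] Ki measured when inhibition exceeded 75%, by competitive-model v0/vi vs [I] slope or Dixon plot. Some runs used 10 min enzyme–inhibitor preincubation. Triplicate.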

[2] = Inhibition of bacterial Metallo-beta-lactamase VIM-2 (unknown origin) assessed as substrate hydrolysis using meropenem as substrate by UV-visible spectrometry analysis; design: species or system Bacteria; how it was run: as §1
[3] = Inhibition of bacterial Metallo-beta-lactamase VIM-4 (unknown origin) assessed as substrate hydrolysis using meropenem as substrate by UV-visible spectrometry analysis; design: species or system Bacteria; how it was run: as §1
[4] = Inhibition of bacterial New Delhi metallo-beta-lactamase 1 (unknown origin) assessed as substrate hydrolysis using meropenem as substrate by UV-visible spectrometry analysis; design: species or system Bacteria; how it was run: as §1
[5] = Inhibition of bacterial Metallo-beta-lactamase IMP-1 (unknown origin) assessed as substrate hydrolysis using meropenem as substrate by UV-visible spectrometry analysis; design: species or system Bacteria; how it was run: as §1
[6] = tested on: Klebsiella pneumoniae; experiment: Synergistic antibacterial activity against Klebsiella pneumonia 7023 clinical isolate strain producing Metallo-beta-lactamase VIM-1 assessed as meropenem MIC in presence of meropenem incubated for 24 hrs by broth microdilution method; assay type: functional
How it was run: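 CLSI broth microdilution in Mueller-Hinton broth with 5 × 10^4 CFU/well. Meropenem two-fold serial dilutions tested with and without inhibitor fixed at 32 µg/mL, inhibitor added before antibiotic. DMSO ≤1%. […] Growth controls included. Triplicate.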

[7] = tested on: HeLa; experiment: Cytotoxicity against human HeLa cells assessed as LDH release measured after 24 hrs by CytoTox96 nonradioactive assay; assay type: functional, cell-based
How it was run: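 HeLa cells (20,000/well) incubated 24 h at 37 °C, 5% CO2 in DMEM with 10% FBS, 4.5 mg/mL glucose and 2 mM L-glutamine, with compound up to 250 µM. LDH release measured. Medium-only control and Triton X-100 maximum-release control included. % cytotoxicity = 100 × sample/maximum release. IC50 taken as 50% cytotoxicity.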

[8] = Cytotoxicity against human PBMC cells assessed as cell viability measured after 24 hrs by flowcytometry method; assay type: toxicity, cell-based; conditions: pbmc
How it was run: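 PBMC from four individual donors were isolated by density centrifugation, frozen, thawed and resuspended at 1.10e6/mL in RPMI with 10% FBS. Compound added from 20 mM DMSO stock by serial dilution in RPMI; final concentrations 500–7.8 µM, in duplicate. After 24 h, live cells counted by flow cytometry using FSC/SSC gating. IC50 calculated for each donor.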

[9] = target: Hydroxyacylglutathione hydrolase, mitochondrial (Homo sapiens, UniProt Q16775); experiment: Inhibition of recombinant human Glyoxalase-2 assessed as reduction of substrate level using S-D-lactoylglutathione as substrate by spectrophotometric method
How it was run: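 Recombinant human glyoxalase II (5–25 nM) in 100 mM MOPS pH 7.2 at 25 °C. Substrate S-D-lactoylglutathione loss followed at 240 nm (ε 3.1 mM−1cm−1). Inhibitor in DMSO added to the substrate mix, and the reaction started with enzyme. Duplicate.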

[10] = tested on: Klebsiella pneumoniae; experiment: Synergistic antibacterial activity against Klebsiella pneumonia VA 416/02 clinical isolate strain producing Metallo-beta-lactamase VIM-4 assessed as meropenem MIC in presence of meropenem incubated for 24 hrs by broth microdilution method; conditions: VA 416/02, 24 h

pKi [1]: 6.68
pKi [2]: 6.62
pKi [3]: 6.51
pKi [4]: 4.65
pKi [5]: 4.71
MIC [6]: 2 µg/mL
pIC50 [9]: 4.28
MIC [10]: 4 µg/mL
Structure (SMILES): S=c1[nH]nc(-c2ccccc2)n1CCSCc1ccccc1
pIC50 [7]: 3.82
IC50 [8]: Non-Toxic
